Reference: ChEMBL document CHEMBL1136910, “Acetoxybenzhydrols as highly active and stable analogues of 1'S-1'-acetoxychavicol, a potent antiallergic principal from Alpinia galanga” (Bioorg Med Chem Lett, 2009)
Counter-ions that a name gives are not always drawn.

Assays:
Type in all cases: functional, cell-based
[1] = system: RBL-2H3; assay: Antiallergic activity against antigen-IgE-mediated degranulation in rat RBL2H3 cells assessed as inhibition of DNP-BSA-induced beta-hexosaminidase release preincubated for 10 mins before DNP-BSA challenge measured after 10 mins
Method in brief: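 Test sample was added to each RBL-2H3 well 10 min before DNP-BSA challenge. β-Hexosaminidase released into the medium was determined 10 min after challenge.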

[2] = system: RBL-2H3; assay: Antiallergic activity against antigen-IgE-mediated degranulation in rat RBL2H3 cells assessed as inhibition of DNP-BSA-induced IL4 release preincubated for 10 mins before DNP-BSA challenge measured after 4 hrs
Method in brief: (§1)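 Test sample was added to each RBL-2H3 well 10 min before DNP-BSA challenge. TNF-α and IL-4 released into the medium were measured 4 h after challenge.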

[3] = system: RBL-2H3; assay: Antiallergic activity against antigen-IgE-mediated degranulation in rat RBL2H3 cells assessed as inhibition of DNP-BSA-induced TNFalpha release preincubated for 10 mins before DNP-BSA challenge measured after 4 hrs; method in brief: as §1

Row | SMILES | IC50 [1] | IC50 [2] | IC50 [3]
1 | CCC(=O)Oc1ccc(C(OC(=O)CC)c2ccccc2)cc1 (stereo unspecified) | 38 µM | – | –
2 | CC(C)C(=O)Oc1ccc(C(OC(=O)C(C)C)c2ccccc2)cc1 (stereo unspecified) | > 100 µM | – | –
3 | O=COc1ccc(C(OC=O)c2ccccc2)cc1 (stereo unspecified) | > 100 µM | – | –
4 | CC(=O)Oc1ccc(C(O)c2ccccc2)cc1 (stereo unspecified) | > 100 µM | – | –
5 | CN1CCC(=C2c3ccccc3CC(=O)c3sccc32)CC1 [KETOTIFEN FUMARATE] | 158 µM | – | –

Molecules with a lower IC50 [1], results first:

Row | IC50 [1] | IC50 [2] | IC50 [3] | SMILES
6 | 36 µM | – | – | CC(=O)Oc1ccc(C(OC(=O)C(C)(C)C)c2ccccc2)cc1 (stereo unspecified)
7 | 28 µM | – | – | C=CC(=O)Oc1ccc(C(OC(=O)C=C)c2ccccc2)cc1 (stereo unspecified)
8 | 27 µM | – | – | CC(=O)Oc1ccc(C(OC(=O)C(C)C)c2ccccc2)cc1 (stereo unspecified)
9 | 18 µM | – | – | COC(=O)Oc1ccc(C(OC(=O)OC)c2ccccc2)cc1 (stereo unspecified)
10 | 17 µM | 23 µM | 28 µM | CC(=O)Oc1ccc(C(OC(=O)c2ccccc2)c2ccccc2)cc1 (stereo unspecified)
11 | 14 µM | – | – | CC(=O)Oc1ccc(C(OC(C)=O)c2ccccc2)cc1 (stereo unspecified)
12 | 6.5 µM | 12 µM | 11 µM | COC(=O)OC(c1ccccc1)c1ccc(OC(C)=O)cc1 (stereo unspecified)
